Reference: ChEMBL document CHEMBL1154084, “Preparation and antitubercular activities in vitro and in vivo of novel Schiff bases of isoniazid” (Eur J Med Chem, 2009)
Converted amounts (≈) assume the structure as drawn.

Assays:
[1] = tested on: Mycobacterium tuberculosis; test: Bactericidal activity in Mycobacterium tuberculosis Erdman infected in mouse macrophages assessed as reduction of colony forming units after 7 days; type: functional; details: 168 h
How it was run: (§1)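 CFU read at 7 days against drug-free controls. EC90 is the lowest concentration giving 90% CFU reduction (bacteriostatic); EC99 is the lowest giving 99% (bactericidal).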

[2] = tested on: Mycobacterium tuberculosis; test: Antitubercular activity against Mycobacterium tuberculosis H37Rv by broth dilution method; type: functional
[3] = tested on: Mycobacterium tuberculosis; test: Bacteriostatic activity in Mycobacterium tuberculosis Erdman infected in mouse macrophages assessed as reduction of colony forming units after 7 days; type: functional; details: 168 h; how it was run: as §1
[4] = Ratio of EC90 for Mycobacterium tuberculosis Erdman to MIC for Mycobacterium tuberculosis H37Rv; type: functional
[5] = Selectivity index, ratio IC50 for african green monkey Vero cells to MIC for Mycobacterium tuberculosis H37Rv; type: functional
How it was run: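 Vero cells exposed 72 h, at up to ten times the MIC, with viability read by a cell proliferation assay. SI is IC50 divided by the MIC against H37Rv; the screening criterion is SI >10.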

Mus musculus = species on record: Mus musculus; test: Toxicity in C57BL/6 mouse assessed as overt toxicity; type: organism-based; details: in vivo
How it was run: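 C57BL/6 mice infected intranasally with approximately one million viable M. tuberculosis organisms. Dosing by gavage at 25 mg/kg body weight (compound in DMSO diluted in distilled water), starting one day post-infection and given for two days. Animals observed for ill effects or overt toxicity until sacrifice by CO2 inhalation three days post-infection. Groups of six mice.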

[6] = tested on: Mycobacterium tuberculosis; test: Antitubercular activity against Mycobacterium tuberculosis infected in C57BL/6 mouse assessed reduction in colony forming units per lung at 25 mg/kg administered for 2 days after 24 hrs post-infection measured after 3 days by short course therapy (Rvb=6.51 +/- 0.13 logCFU/lung); type: functional
[7] = tested on: Mycobacterium tuberculosis; test: Antitubercular activity against Mycobacterium tuberculosis infected in CD1 mouse assessed colony forming units per lung at 25 mg/kg administered 5 days a week for 4 weeks after 1 week post-infection by long course therapy (Rvb=8.80 +/- 0.18 logCFU/lung); type: functional
[8] = tested on: Mycobacterium tuberculosis; test: Antitubercular activity against Mycobacterium tuberculosis infected in C57BL/6 mouse assessed reduction in colony forming units per lung at 25 mg/kg administered for 2 days after 24 hrs post-infection measured after 3 days by short course therapy (Rvb=6.37 +/- 0.24 logCFU/lung); type: functional
[9] = tested on: Mycobacterium tuberculosis; test: Antitubercular activity against Mycobacterium tuberculosis Erdman by broth dilution method; type: functional
How it was run: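 Modified 7H10 broth (no agar or malachite green; pH 6.6) with 10% OADC and 0.05% Tween 80; broth dilution MIC90. Inoculum grown 5 days at 37°C on rotary shaker, diluted to 100 Klett units/mL (about 5 × 10^7 cfu/mL), checked by triplicate 7H10 agar counts after 4 weeks at 37°C. Compounds dissolved in DMSO, diluted in distilled water; isoniazid and PAS as reference standards.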

| Compound | MIC90 [2] | Ratio [5] | other results |
| --- | --- | --- | --- |
| O=C(N/N=C/c1ccc(Cl)cc1)c1ccncc1 | 0.2 µg/mL (≈ 0.77 µM) | >50 | EC99 [1]: 0.14 µg/mL; EC90 [3]: 0.04 µg/mL (≈ 0.154 µM); Ratio [4]: 0.2 |
| O=C(N/N=C/c1ccccc1Cl)c1ccncc1 | 0.78 µg/mL (≈ 3 µM) | >128 |  |
| O=C(N/N=C/c1ccccc1[N+](=O)[O-])c1ccncc1 | 0.39 µg/mL (≈ 1.44 µM) |  |  |
| NNC(=O)c1ccncc1 [ISONIAZID] |  |  | MIC [2]: 0.03 µg/mL (≈ 0.219 µM); Activity (Mus musculus): Non-toxic; log10cfu [6]: 4.96; log10cfu [7]: 4.71; Ratio [4]: 1; log10cfu [8]: 5.58; MIC [9]: 0.03 µg/mL (≈ 0.219 µM) |
| CC/C=C/C=N/NC(=O)c1ccncc1 | 0.05 µg/mL (≈ 0.246 µM) | 712 | EC99 [1]: 0.529 µg/mL; EC90 [3]: 0.028 µg/mL (≈ 0.138 µM); Ratio [4]: 0.56 |
| O=C(N/N=C/c1cccc([N+](=O)[O-])c1)c1ccncc1 |  | 8 |  |
| O=C(N/N=C/C=C(c1ccccc1)c1ccccc1)c1ccncc1 |  | 68 | EC99 [1]: 0.121 µg/mL; EC90 [3]: 0.028 µg/mL (≈ 0.0855 µM); Ratio [4]: 0.28 |
| O=C(N/N=C/c1c(F)cccc1F)c1ccncc1 | 0.1 µg/mL (≈ 0.383 µM) | >1250 | EC99 [1]: 0.15 µg/mL; EC90 [3]: 0.037 µg/mL (≈ 0.142 µM); Ratio [4]: 0.37 |
| CCCCCCOc1ccc(/C=N/NC(=O)c2ccncc2)cc1 |  | 1.5 |  |
| CCCCC/C(=N\NC(=O)c1ccncc1)c1ccccc1 | 0.39 µg/mL (≈ 1.32 µM) | 25 | EC99 [1]: 0.25 µg/mL; EC90 [3]: 0.05 µg/mL (≈ 0.169 µM); Ratio [4]: 0.13 |
| O=C(N/N=C/c1ccc(/C=N/NC(=O)c2ccncc2)cc1)c1ccncc1 | 0.05 µg/mL (≈ 0.134 µM) | >126 |  |
| CC(C)=NNC(=O)c1ccncc1 | 0.1 µg/mL (≈ 0.564 µM) | >10000 |  |
| COc1ccccc1/C=C/C=N/NC(=O)c1ccncc1 | 0.1 µg/mL (≈ 0.355 µM) |  |  |
| O=C(N/N=C/c1ccccc1OCc1ccccc1)c1ccncc1 |  |  | Activity (Mus musculus): Non-toxic; log10cfu [8]: 5.49; MIC90 [9]: 0.06 µg/mL (≈ 0.181 µM) |
| COc1cc(/C=N/NC(=O)c2ccncc2)cc(I)c1OC | 0.2 µg/mL (≈ 0.486 µM) | 297 |  |
| CC(C)=CCC/C(C)=C/C=N/NC(=O)c1ccncc1 | 0.1 µg/mL (≈ 0.369 µM) |  |  |
| CCC/C(CC(=O)OCC)=N/NC(=O)c1ccncc1 [ETHYL BUTYRYL ACETATE ISONICOTINOYLHYDRAZONE] | 0.39 µg/mL | >2631 |  |
| COc1cc(/C=N/NC(=O)c2ccncc2)cc(I)c1O | 0.39 µg/mL (≈ 0.982 µM) | >160 |  |
| CCC/C=C/C=N/NC(=O)c1ccncc1 | < 6.25 µg/mL |  |  |
| C/C=C/C=N/NC(=O)c1ccncc1 | < 6.25 µg/mL |  |  |
| O=C(N/N=C/c1ccccc1)c1ccncc1 [N'-BENZYLIDENE ISONICOTINOHYDRAZIDE] | 0.05 µg/mL (≈ 0.222 µM) | 4000 |  |
| O=C(N/N=C/c1ccc(I)cc1)c1ccncc1 | 0.2 µg/mL (≈ 0.57 µM) | >50 |  |

| Compound | MIC90 [2] | Ratio [5] | other results |
| --- | --- | --- | --- |
| O=C(NN=C1CCCCC1)c1ccncc1 | 0.03 µg/mL (≈ 0.138 µM) | >40000 | EC99 [1]: 0.42 µg/mL; EC90 [3]: 0.08 µg/mL (≈ 0.368 µM); log10cfu [7]: 4.65; Ratio [4]: 2.7 |
| CC1C/C(=N/NC(=O)c2ccncc2)CC(C)(C)C1 (stereo not drawn) | < 0.025 µg/mL | >2000 | EC99 [1]: 0.15 µg/mL; EC90 [3]: 0.063 µg/mL (≈ 0.243 µM); Ratio [4]: 2.52 |
| O=C(N/N=C/c1ccc(Br)cc1)c1ccncc1 | 3.13 µg/mL (≈ 10.3 µM) | 12 |  |
| CCOC(=O)/C(CCc1ccccc1)=N\NC(=O)c1ccncc1 | 0.1 µg/mL (≈ 0.307 µM) | >1250 |  |
| CC(C)C/C=C(\C=N\NC(=O)c1ccncc1)C(C)C |  | >10 | log10cfu [6]: 5.49 |
| CCCCCCCCCCCC/C=N\NC(=O)c1ccncc1 | 0.2 µg/mL (≈ 0.63 µM) | 374 |  |
| O=C(N/N=C/c1ccc(Cl)c(Cl)c1)c1ccncc1 | 0.2 µg/mL (≈ 0.68 µM) | >50 | EC99 [1]: 0.596 µg/mL; EC90 [3]: 0.106 µg/mL (≈ 0.36 µM); Ratio [4]: 0.53 |
| O=C(N/N=C/c1ccc(Cl)c([N+](=O)[O-])c1)c1ccncc1 | 0.39 µg/mL (≈ 1.28 µM) | >64 | EC99 [1]: 0.3 µg/mL; EC90 [3]: 0.078 µg/mL (≈ 0.256 µM); Ratio [4]: 0.2 |
| O=C(N/N=C/c1cccc(Cl)c1Cl)c1ccncc1 | 0.78 µg/mL (≈ 2.65 µM) | >32 | EC99 [1]: 0.3 µg/mL; EC90 [3]: 0.071 µg/mL (≈ 0.241 µM); Ratio [4]: 0.09 |
| CCCCOc1ccc(/C=N/NC(=O)c2ccncc2)cc1 | 0.1 µg/mL (≈ 0.336 µM) | >2000 |  |
| CCCC/C=C/C=N/NC(=O)c1ccncc1 | < 6.25 µg/mL |  |  |
| O=C(N/N=C/c1ccc(F)c(F)c1)c1ccncc1 | 1.56 µg/mL (≈ 5.97 µM) |  |  |
| O=C(N/N=C/C=N/NC(=O)c1ccncc1)c1ccncc1 | 0.1 µg/mL (≈ 0.338 µM) |  |  |
| CCOC(=O)C/C(Cc1ccccc1)=N/NC(=O)c1ccncc1 | 0.1 µg/mL (≈ 0.307 µM) | >1250 | EC99 [1]: 0.211 µg/mL; EC90 [3]: 0.01 µg/mL (≈ 0.0307 µM); Ratio [4]: 0.1 |
| CCOC(=O)C/C(C)=N\NC(=O)c1ccncc1 [ETHYL ACETOACETATE ISONICOTINOYLHYDRAZONE] | 0.2 µg/mL (≈ 0.802 µM) | >5000 |  |
| CC(C)=CCCC(C)C/C=N/NC(=O)c1ccncc1 (stereo not drawn) | 0.2 µg/mL (≈ 0.732 µM) | >1000 |  |
| COc1ccc(/C=C/C=N/NC(=O)c2ccncc2)cc1 |  | >50 |  |
| CCCC/C=C(\C=N\NC(=O)c1ccncc1)CCC |  | 1.6 |  |
| Nc1ccc(C(=O)O)c(O)c1 [AMINOSALICYLIC ACID] |  |  | MIC [9]: 0.03 µg/mL (≈ 0.196 µM) |
| CC(/C=N/NC(=O)c1ccncc1)=C\c1ccccc1 | 0.5 µg/mL (≈ 1.88 µM) | >250 | log10cfu [6]: 5.22 |
| CCCCCCCCCCCCC/C=N\NC(=O)c1ccncc1 | 0.2 µg/mL (≈ 0.603 µM) |  |  |
| O=C(N/N=C/c1c(Cl)cccc1Cl)c1ccncc1 | < 6.25 µg/mL |  |  |
